The values that follow come from ChEMBL document CHEMBL1127039, “Nonpeptide angiotensin II antagonists derived from 4H-1,2,4-triazoles and 3H-imidazo[1,2-b][1,2,4]triazoles” (J Med Chem, 1993).

Calls of active or inactive are those of the source. The rule behind the calls is not given here.

In test [1] the test system is Rattus norvegicus. The test can be described thus: Peak inhibition of A II pressor response in conscious normotensive rats after peroral administration of 0.3 mg/kg of drug (2 animals treated). The class given is functional. Conditions: route oral. The procedure, abridged:
(§1)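 Male Sprague-Dawley rats (300–400 g) catheterized under methohexital, recovered overnight, conscious. Compound given iv (saline or NaHCO3/saline/water vehicle) or po, with food withheld for oral dosing. AII 0.1 μg/kg iv bolus given at -45, -30 and -15 min, then at 5–60 min and every 30 min afterwards. Peak percent inhibition of the AII ΔMAP response, averaged over at least two rats.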

Test [2] deals with Rattus norvegicus. The test can be described thus: Time from onset of action until significant (i.e., >= 30%) inhibition of pressor response no longer observed (0.3 mg/kg intravenous route). The class given is functional. The method in brief:
(§2)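 Same conscious-rat AII challenge protocol: AII 0.1 μg/kg iv boluses repeated after iv or po dosing, ΔMAP recorded. Duration is the time from onset until inhibition falls below 30% and stays below 30% for two further AII challenges. Averaged over at least two rats.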

The test system of test [3] is Rattus norvegicus. The test can be described thus: Peak inhibition of A II pressor response in conscious normotensive rats after intravenous administration of 0.3 mg/kg of drug (2 animals treated). The class given is functional. The method in brief:
as §1

Test [4] deals with Rattus norvegicus. The test can be described thus: Time from onset of action until significant (i.e., >= 30%) inhibition of pressor response no longer observed (1 mg/kg peroral route). The class given is functional. The procedure, abridged:
as §2

Test [5] concerns Rattus norvegicus. The test can be described thus: Time from onset of action until significant (i.e., >= 30%) inhibition of pressor response no longer observed (0.3 mg/kg peroral route). The class given is functional. The method in brief: as §2
Test [6] relates to Rattus norvegicus. Briefly: Peak inhibition of A II pressor response in conscious normotensive rats after peroral administration of 1 mg/kg of drug (2 animals treated). Type of test: functional. Conditions: route oral. The procedure, abridged:
as §1

In test [7] the test system is Rattus norvegicus. The test can be described thus: Peak inhibition of A II pressor response in conscious normotensive rats after intravenous administration of 1 mg/kg of drug (2 animals treated). The class given is functional. The method in brief:
as §1

In test [8] the test system is Rattus norvegicus. The test can be described thus: Time from onset of action until significant (i.e., >= 30%) inhibition of pressor response no longer observed (1 mg/kg intravenous route). The class given is functional. The method in brief:
as §2

The target of test [9] is T1, Type-1 angiotensin II receptor (Oryctolagus cuniculus, UniProt P34976).
T1 sequence (P34976 whole entry): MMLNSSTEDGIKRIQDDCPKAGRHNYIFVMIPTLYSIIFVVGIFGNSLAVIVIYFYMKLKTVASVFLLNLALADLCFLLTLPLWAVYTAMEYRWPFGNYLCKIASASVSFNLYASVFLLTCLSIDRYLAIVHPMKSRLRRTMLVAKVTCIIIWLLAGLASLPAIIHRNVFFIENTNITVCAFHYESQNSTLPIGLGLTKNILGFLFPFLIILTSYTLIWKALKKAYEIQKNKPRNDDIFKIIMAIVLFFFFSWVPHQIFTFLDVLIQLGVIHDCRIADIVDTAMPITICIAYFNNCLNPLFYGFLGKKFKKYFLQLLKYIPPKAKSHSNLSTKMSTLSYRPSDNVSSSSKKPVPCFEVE
Briefly: Displacement of [125I]-Sar1-Ile8-A II at the rabbit aorta angiotensin II receptor, type 1. The class given is tissue-based. The procedure, abridged:
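Rabbit aorta membranes in 50 mM Tris-HCl pH 7.4, 5 mM MgCl2, 0.2 mg/mL bacitracin; 0.2% BSA only in original version. Nonspecific binding with 1 μM unlabeled Sar1Ile8-AII. Filtration, gamma counting. Duplicate tubes, five concentrations; IC50 from nonlinear regression of displacement curves, sometimes averaged over separate assays.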

In test [10] the test system is Rattus norvegicus. The test can be described thus: Peak inhibition of A II pressor response in conscious normotensive rats after intravenous administration of 3 mg/kg of drug (2 animals treated). The class given is functional. The procedure, abridged: as §1
The test system of test [11] is Rattus norvegicus. The test can be described thus: Time from onset of action until significant (i.e., >= 30%) inhibition of pressor response no longer observed (3 mg/kg intravenous route). The class given is functional. The procedure, abridged: as §2
For test [12], the system named is Rattus norvegicus. The test can be described thus: Time from onset of action until significant (i.e., >= 30%) inhibition of pressor response no longer observed (10 mg/kg intravenous route). The class given is functional. The procedure, abridged:
as §2

For test [13], the system named is Rattus norvegicus. Briefly: Peak inhibition of A II pressor response in conscious normotensive rats after intravenous administration of 10 mg/kg of drug (3 animals treated). The class given is functional. The method in brief: as §1
Test [14] concerns Rattus norvegicus. Briefly: Peak inhibition of A II pressor response in conscious normotensive rats after peroral administration of 0.3 mg/kg of drug (2 animals treated); Not active. Type of test: functional, organism-based. On the set-up: dose 0.3 mg/kg. The method in brief: as §1
The test system of test [15] is Rattus norvegicus. The test can be described thus: Time from onset of action until significant (i.e., >= 30%) inhibition of pressor response no longer observed (1 mg/kg intravenous route). Type of test: functional. The procedure, abridged: as §2
The subject of test [16] is Rattus norvegicus. The test can be described thus: Peak inhibition of A II pressor response in conscious normotensive rats after intravenous administration of 0.3 mg/kg of drug (4 animals treated). Type of test: functional. The procedure, abridged: as §1
In test [17] the test system is Rattus norvegicus. Briefly: Time from onset of action until significant (i.e., >= 30%) inhibition of pressor response no longer observed (0.3 mg/kg peroral route)); Not active. Type of test: functional, organism-based. The procedure, abridged:
as §2

Test [18] has as its system Rattus norvegicus. The test can be described thus: Peak inhibition of A II pressor response in conscious normotensive rats after intravenous administration of 3 mg/kg of drug (4 animals treated). The class given is functional. The procedure, abridged:
as §1

For test [19], the system named is Rattus norvegicus. The test can be described thus: Time from onset of action until significant (i.e., >= 30%) inhibition of pressor response no longer observed (3 mg/kg peroral route). The class given is functional. The method in brief:
as §2

The species named for test [20] is Rattus norvegicus. Briefly: In vitro antagonistic activity by displacement of [125I]-Sar1-Ile8-A II at the rat adrenal cortical […] AT1 receptor. Type of test: functional. (Loss of bound radioactivity is the signal in a displacement assay; it reports binding, not function.)
Test [21] relates to Rattus norvegicus. Briefly: Peak inhibition of A II pressor response in conscious normotensive rats after peroral administration of 3 mg/kg of drug (4 animals treated). The class given is functional. Conditions: route oral. The method in brief: as §1
Test [22] has as its system Rattus norvegicus. The test can be described thus: Time from onset of action until significant (i.e., >= 30%) inhibition of pressor response no longer observed (1 mg/Kg intravenous route). The class given is functional. The method in brief:
as §2

For test [23], the system named is Rattus norvegicus. The test can be described thus: Peak inhibition of A II pressor response in conscious normotensive rats after intravenous administration of 1 mg/Kg of drug (2 animals treated). The class given is functional. The procedure, abridged:
as §1

Test [24] deals with Rattus norvegicus. Briefly: Time from onset of action until significant (i.e., >= 30%) inhibition of pressor response no longer observed (30 mg/kg peroral route). The class given is functional. The method in brief: as §2
Test [25] relates to Rattus norvegicus. Briefly: Peak inhibition of A II pressor response in conscious normotensive rats after peroral administration of 30 mg/kg of drug. Conditions: route oral. Type of test: functional. The procedure, abridged: as §1
For test [26], the system named is Rattus norvegicus. Briefly: Time from onset of action until significant (i.e., >= 30%) inhibition of pressor response no longer observed (0.3 mg/kg peroral route); Not active. Type of test: functional, organism-based. The method in brief: as §2
Test [27] concerns Rattus norvegicus. Briefly: Peak inhibition of A II pressor response in conscious normotensive rats after peroral administration of 3 mg/kg of drug (results shown for 3 out of 4 animals). The class given is functional. Conditions: route oral. The procedure, abridged: as §1
Test [28] has as its system Rattus norvegicus. Briefly: Time from onset of action until significant (i.e., >= 30%) inhibition of pressor response no longer observed (3 mg/kg intravenous route). Type of test: functional. The method in brief:
as §2

In test [29] the test system is Rattus norvegicus. The test can be described thus: Peak inhibition of A II pressor response in conscious normotensive rats after peroral administration of 3 mg/kg of drug (3 animals treated). The class given is functional. Conditions: route oral. The method in brief:
as §1

As for `CCCCc1nc(Cl)c(C(=O)O)n1Cc1ccc(-c2ccccc2-c2nn[nH]n2)cc1` [CARBOXYLIC ACID METABOLITE], the inhibition in vivo at 0.3 mg/kg was 63% in [1] and 100% in [3]. Besides, the Duration in [2] was greater than 29 h; in test [4], greater than 7 h; in test [5] it was 2.8 h. Further, the inhibition in vivo at 1 mg/kg in test [6] is 72%.

In test [7], `CCCCc1nnc(SCc2ccccc2-c2nn[nH]n2)n1Cc1ccc(-c2ccccc2-c2nn[nH]n2)cc1` returned an inhibition in vivo at 1 mg/kg of 62%. Also, the Duration in test [8] worked out at 0.6 h. For the same compound, the IC50 in test [9] was determined as 1.4 nM.

For the compound `CCCCc1nnc(SCc2ccccc2C)n1Cc1ccc(NC(=O)c2ccccc2C(=O)O)cc1`, testing at 3 mg/kg in test [10] gave an inhibition in vivo of 56%. Moreover, in [11], the Duration is 0.5 h. Besides, the IC50 in [9] was found to be 14 nM.

Consider `CCCCc1nnc(SCC(=O)OC)n1Cc1ccc(-c2ccccc2C(=O)O)cc1`, for which the Duration in [12] turned out to be 0.9 h. The inhibition in vivo at 10 mg/kg in test [13] stood at 93%. The compound further had an IC50 in test [9] of 540 nM.

As for `CCCCc1nnc(SCc2ccccc2C(=O)O)n1Cc1ccc(NC(=O)c2ccccc2C(=O)O)cc1`, the Duration in test [2] stood at 0.9 h; in [15] it was 1.4 h. In addition, the inhibition entry in test [14] is “inactive”. The compound also had an inhibition in vivo at 1 mg/kg in test [7] of 100%. The inhibition in vivo at 0.3 mg/kg in test [16] turned out to be 74%. Moreover, in [9], the IC50 stood at 3.3 nM. Further, the Duration entry in [17] was “inactive”.

With `CCCCc1nnc(SCc2ccc([N+](=O)[O-])cc2)n1Cc1ccc(-c2ccccc2-c2nn[nH]n2)cc1`, the Duration in test [11] was determined as 1.4 h. In test [9], the half-maximal inhibitory concentration (IC50) was determined as 6.6 nM. The compound further gave an inhibition in vivo at 3 mg/kg in [18] of 65%.

With `CCCCc1nnc(SCc2ccc(OC)cc2)n1Cc1ccc(NC(=O)c2ccccc2-c2nn[nH]n2)cc1`, the inhibition in vivo at 1 mg/kg in [7] is 70%. Further, in [8], the Duration amounted to 0.2 h. For the same compound, the IC50 in test [9] is 4.1 nM.

As to `CCCCc1nc(Cl)c(CO)n1Cc1ccc(-c2ccccc2-c2nnn[nH]2)cc1` [LOSARTAN], the values for the inhibition in vivo at 0.3 mg/kg in [1] and in test [16] were 36% and 52%, respectively. For the same compound, the Duration was 5.5 h in test [2], greater than 4.5 h in test [19] and greater than 3.5 h in [5]. The compound also had an IC50 in test [20] of 19 nM. For the same compound, in test [21], at 3 mg/kg the inhibition in vivo was 94%.

In [10], `CCCCc1nnc(SCc2ccc(C)cc2)n1Cc1ccc(NC(=O)c2ccccc2C(=O)O)cc1` displayed an inhibition in vivo at 3 mg/kg of 50%. In addition, in test [11], the Duration is 0.1 h. In test [9], the IC50 turned out to be 7.6 nM.

As for `CCCCc1nnc([S+]([O-])Cc2ccc(Cl)cc2)n1Cc1ccc(-c2ccccc2-c2nn[nH]n2)cc1` (stereo not given), the Duration in test [22] turned out to be 0.1 h. In test [9], the half-inhibitory concentration (IC50) is 11 nM. The same compound returned an Inhibition in test [23] of 42%.

`CCCCc1nnc(SCc2ccccc2)n1Cc1ccc(NC(=O)c2ccccc2C(=O)O)cc1` had a Duration in [24] of 0.4 h. The inhibition in vivo at 30 mg/kg in [25] was 33%. This compound came in with an IC50 in test [9] of 15 nM.

Regarding `CCCCc1nnc(SCc2ccccc2C(=O)O)n1Cc1ccc(-c2ccccc2-c2nn[nH]n2)cc1`, the results for the inhibition in vivo at 0.3 mg/kg in test [1] and in test [3] were 0% and 100%, respectively. In addition, the Duration was 5.5 h in test [2] and greater than 6 h in [19]. The Duration result in [26] was “inactive”. This compound also displayed an inhibition in vivo at 3 mg/kg in [27] of 54%. This compound also had a concentration for half-maximal inhibition (IC50) in test [9] of 1.5 nM.

On to `CCCCc1nnc(SCc2ccc(Cl)cc2)n1Cc1ccc(-c2ccccc2-c2nn[nH]n2)cc1`, for which the results for the inhibition in vivo at 3 mg/kg in [10] and in test [29] were 62% and 50%, respectively. Besides, the Duration in [19] worked out at 1.5 h; in test [28] it was 1 h.

As a reminder, the inhibition in vivo is the drop in the measured response relative to a control, in per cent. Lower therefore signals little suppression. As a reminder, the IC50 is the concentration at which inhibition is half-maximal. The low end stands for higher potency, the high end for lower potency. The Inhibition is the relative decrease from the control value, in per cent.
